The values that follow come from ChEMBL document CHEMBL1150614, “Novel cytotoxic oxygenated C29 sterols from the Colombian marine sponge Polymastia tenax” (J Nat Prod, 2002).

The structures appear in SMILES notation. ≈ marks a conversion by molar mass, not a printed value.

Settings in all cases: read-out: LC50 (the source's name)
For data set [1], the system named is A549. Kind of data set: Cytotoxicity against human A549 cells. The format is functional. The method, boiled down: (§1)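 In vitro cytotoxicity assay against the cell line named; values reported as IC50 in µg/mL.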
Data set [2] is described as follows: Cytotoxicity against mouse MS1 cells. Format: cell-based. The essentials:
as §1

Data set [3] has as its system PC-3. Kind of data set: Cytotoxicity against human PC3 cells. The format is functional. The method, boiled down:
as §1

Data set [4] relates to HT-29. As to the kind of experiment: Cytotoxicity against human HT-29 cells. The format is functional. The method, boiled down: as §1
The nature of data set [5]: Cytotoxicity against human H116 cells. The format is functional. The essentials:
as §1

Regarding `CC[C@H](CC[C@@H](C)[C@H]1CCC2=C3[C@H](O)[C@@H]4O[C@@]45C[C@@H](O)CC[C@]5(C)[C@H]3CC[C@@]21C)C(C)C`, the CC50 in data set [1] is 5 µg/mL (≈ 11.2 µM); in data set [2], 0.5 µg/mL (≈ 1.12 µM); in data set [3], 1 µg/mL (≈ 2.25 µM); in data set [4], 1 µg/mL (≈ 2.25 µM); in data set [5] it was 1 µg/mL (≈ 2.25 µM).
As for `CC[C@H](CC[C@@H](C)[C@H]1CC[C@H]2C3=C(CC[C@]12C)[C@@]1(C)CC[C@H](O)C[C@@]12O[C@H]2[C@H]3O)C(C)C` (relative stereo), the CC50 was 1 µg/mL (≈ 2.25 µM) in data set [1]; 0.5 µg/mL (≈ 1.12 µM) in data set [2]; 1 µg/mL (≈ 2.25 µM) in data set [3]; 1 µg/mL (≈ 2.25 µM) in data set [4]; 1 µg/mL (≈ 2.25 µM) in data set [5].
